{"source": "ChEMBL document CHEMBL1126775", "about": "“A pharmacological, crystallographic, and quantum chemical study of new inotropic agents” (J Med Chem, 1993)", "key": {"Cavia porcellus [1]": {"species_on_record": "Cavia porcellus", "test": "Effect on contractile force of spontaneously beating atria from reserpine treated guinea pigs at the concentration of 5x 10 e-4 M (negative ionotropic effect)", "assay_type": "functional"}, "Cavia porcellus [2]": {"species_on_record": "Cavia porcellus", "test": "Effect on inotropic response to 10 e-6 8-phenyltheophylline in electrically driven left atrium from reserpine-treated guinea pigs at 5 x 10 e-5 M", "assay_type": "functional, Cardiac atrium", "summary_of_the_method": "(§1)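 Paced left atrium (1.5 Hz, 0.5 g load) from reserpine-pretreated guinea pigs. Test agent (10^-4 or 5×10^-5 M) added to perfusion 10 min before cumulative 8-phenyltheophylline (10^-6–10^-4 M). Developed tension as % increase over control. Mean ± SEM of four assays from four experiments; Student's t test against atria without the test agent.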"}, "Cavia porcellus [3]": {"species_on_record": "Cavia porcellus", "test": "Effect on inotropic response to 3 x 10 e-5 8-phenyltheophylline in electrically driven left atrium from reserpine-treated guinea pigs", "assay_type": "functional, Cardiac atrium", "summary_of_the_method": "as §1"}, "[4]": {"test": "Logarithm of the sum of contributions of each atom to the total lipophilicity of the molecule", "assay_type": "physicochemical", "details": "octanol/water"}, "Cavia porcellus [5]": {"species_on_record": "Cavia porcellus", "test": "Effect on inotropic response to 3x 10 e-5 8-phenyltheophylline in electrically driven left atrium from reserpine-treated guinea pigs at 5 x 10 e-5 M", "assay_type": "functional, Cardiac atrium", "summary_of_the_method": "as §1"}, "Cavia porcellus [6]": {"species_on_record": "Cavia porcellus", "test": "Effect on inotropic response to 10 e-6 8-phenyltheophylline in electrically driven left atrium from reserpine-treated guinea pigs at 10 e-4 M", "assay_type": "functional, Cardiac atrium", "summary_of_the_method": "as §1"}, "Cavia porcellus [7]": {"species_on_record": "Cavia porcellus", "test": "Effect on contractile force of spontaneously beating atria from reserpine treated guinea pigs at the concentration of 10 e-5 M (negative ionotropic effect)", "assay_type": "functional"}, "Cavia porcellus [8]": {"species_on_record": "Cavia porcellus", "test": "Effect on inotropic response to 10 e-5 8-phenyltheophylline in electrically driven left atrium from reserpine-treated guinea pigs at 10 e-4 M", "assay_type": "functional, Cardiac atrium", "summary_of_the_method": "as §1"}, "Cavia porcellus [9]": {"species_on_record": "Cavia porcellus", "test": "Effect on inotropic response to 10 e-4 8-phenyltheophylline in electrically driven left atrium from reserpine-treated guinea pigs", "assay_type": "functional, Cardiac atrium", "summary_of_the_method": "as §1"}, "Cavia porcellus [10]": {"species_on_record": "Cavia porcellus", "test": "Effect on frequency rate of spontaneously beating atria from reserpine treated guinea pigs at the concentration of 10 e-4 M (negative chronotropic ionotropic effect)", "assay_type": "functional"}, "Cavia porcellus [11]": {"species_on_record": "Cavia porcellus", "test": "Effect on frequency rate of spontaneously beating atria from reserpine treated guinea pigs at the concentration of 2 x 10 e-3 M (negative chronotropic ionotropic effect)", "assay_type": "functional"}, "Cavia porcellus [12]": {"species_on_record": "Cavia porcellus", "test": "Effect on inotropic response to 10 e-4 8-phenyltheophylline in electrically driven left atrium from reserpine-treated guinea pigs at 5 x 10 e-5 M", "assay_type": "functional, Cardiac atrium", "summary_of_the_method": "as §1"}, "Cavia porcellus [13]": {"species_on_record": "Cavia porcellus", "test": "Effect on frequency rate of spontaneously beating atria from reserpine treated guinea pigs at the concentration of 5 x 10 e-4 M (negative chronotropic ionotropic effect)", "assay_type": "functional"}, "Cavia porcellus [14]": {"species_on_record": "Cavia porcellus", "test": "Effect on inotropic response to 10 e-6 8-phenyltheophylline in electrically driven left atrium from reserpine-treated guinea pigs", "assay_type": "functional, Cardiac atrium", "summary_of_the_method": "as §1"}, "Cavia porcellus [15]": {"species_on_record": "Cavia porcellus", "test": "Effect on frequency rate of spontaneously beating atria from reserpine treated guinea pigs at the concentration of 10 e-3 M (negative chronotropic ionotropic effect)", "assay_type": "functional"}, "Cavia porcellus [16]": {"species_on_record": "Cavia porcellus", "test": "Effect on inotropic response to 3 x 10 e-6 8-phenyltheophylline in electrically driven left atrium from reserpine-treated guinea pigs", "assay_type": "functional, Cardiac atrium", "summary_of_the_method": "as §1"}, "Cavia porcellus [17]": {"species_on_record": "Cavia porcellus", "test": "Effect on inotropic response to 10 e-5 8-phenyltheophylline in electrically driven left atrium from reserpine-treated guinea pigs", "assay_type": "functional, Cardiac atrium", "summary_of_the_method": "as §1"}, "Cavia porcellus [18]": {"species_on_record": "Cavia porcellus", "test": "Effect on contractile force of spontaneously beating atria from reserpine treated guinea pigs at the concentration of 2 x 10 e-3 M (negative ionotropic effect)", "assay_type": "functional"}, "Cavia porcellus [19]": {"species_on_record": "Cavia porcellus", "test": "Effect on inotropic response to 10 e-5 8-phenyltheophylline in electrically driven left atrium from reserpine-treated guinea pigs at 5 x 10 e-5 M", "assay_type": "functional, Cardiac atrium", "summary_of_the_method": "as §1"}, "Cavia porcellus [20]": {"species_on_record": "Cavia porcellus", "test": "Effect on inotropic response to 3 x 10 e-6 8-phenyltheophylline in electrically driven left atrium from reserpine-treated guinea pigs at 10 e-4 M", "assay_type": "functional, Cardiac atrium", "summary_of_the_method": "as §1"}, "Cavia porcellus [21]": {"species_on_record": "Cavia porcellus", "test": "Effect on contractile force of spontaneously beating atria from reserpine treated guinea pigs at the concentration of 10 e-3 M (negative ionotropic effect)", "assay_type": "functional"}, "Cavia porcellus [22]": {"species_on_record": "Cavia porcellus", "test": "Effect on inotropic response to 10 e-4 8-phenyltheophylline in electrically driven left atrium from reserpine-treated guinea pigs at 10 e-4 M", "assay_type": "functional, Cardiac atrium", "summary_of_the_method": "as §1"}, "Cavia porcellus [23]": {"species_on_record": "Cavia porcellus", "test": "Effect on frequency rate of spontaneously beating atria from reserpine treated guinea pigs at the concentration of 5 x 10 e-5 M (negative chronotropic ionotropic effect)"}, "Cavia porcellus [24]": {"species_on_record": "Cavia porcellus", "test": "Effect on inotropic response to 3 x 10 e-5 8-phenyltheophylline in electrically driven left atrium from reserpine-treated guinea pigs at 10 e-4 M", "assay_type": "functional, Cardiac atrium", "summary_of_the_method": "as §1"}, "Cavia porcellus [25]": {"species_on_record": "Cavia porcellus", "test": "Effect on contractile force of spontaneously beating atria from reserpine treated guinea pigs at the concentration of 5x 10 e-5 M (negative ionotropic effect)", "assay_type": "functional"}, "Cavia porcellus [26]": {"species_on_record": "Cavia porcellus", "test": "Effect on inotropic response to 3 x 10 e-6 8-phenyltheophylline in electrically driven left atrium from reserpine-treated guinea pigs at 5 x 10 e-5 M", "assay_type": "functional, Cardiac atrium", "summary_of_the_method": "as §1"}, "Cavia porcellus [27]": {"species_on_record": "Cavia porcellus", "test": "Effect on contractile force of spontaneously beating atria from reserpine treated guinea pigs at the concentration of 10 e-4 M (negative ionotropic effect)", "assay_type": "functional"}}, "note": "Where “and” joins values, the source holds several entries; their conditions need not be identical. Equal entries are not always repeated."}
{"smiles": "O=C(c1ccccc1)c1ccc(O)nc1-c1ccccc1", "values": [{"measurement": "Increase", "setting": "Cavia porcellus [1]", "value": -38.32, "unit": "%"}, {"measurement": "Increase", "setting": "Cavia porcellus [2]", "value": 5.7, "unit": "%"}, {"measurement": "Increase", "setting": "Cavia porcellus [3]", "value": 14.72, "unit": "%"}, {"measurement": "logP", "setting": "[4]", "value": 3.82}, {"measurement": "Increase", "setting": "Cavia porcellus [5]", "value": 17.41, "unit": "%"}, {"measurement": "Increase", "setting": "Cavia porcellus [6]", "value": 4.56, "unit": "%"}, {"measurement": "Increase", "setting": "Cavia porcellus [7]", "value": -2.67, "unit": "%"}, {"measurement": "Increase", "setting": "Cavia porcellus [8]", "value": 18.78, "unit": "%"}, {"measurement": "Increase", "setting": "Cavia porcellus [9]", "value": 20.81, "unit": "%"}, {"measurement": "Increase", "setting": "Cavia porcellus [10]", "value": -14.92, "unit": "%"}, {"measurement": "Increase", "setting": "Cavia porcellus [11]", "value": -40.57, "unit": "%"}, {"measurement": "Increase", "setting": "Cavia porcellus [12]", "value": 25.91, "unit": "%"}, {"measurement": "Increase", "setting": "Cavia porcellus [13]", "value": -24.37, "unit": "%"}, {"measurement": "Increase", "setting": "Cavia porcellus [14]", "value": 4.27, "unit": "%"}, {"measurement": "Increase", "setting": "Cavia porcellus [15]", "value": -32.89, "unit": "%"}, {"measurement": "Increase", "setting": "Cavia porcellus [16]", "value": 7.33, "unit": "%"}, {"measurement": "Increase", "setting": "Cavia porcellus [17]", "value": 11.19, "unit": "%"}, {"measurement": "Increase", "setting": "Cavia porcellus [18]", "value": -46.27, "unit": "%"}, {"measurement": "Increase", "setting": "Cavia porcellus [19]", "value": 14.44, "unit": "%"}, {"measurement": "Increase", "setting": "Cavia porcellus [20]", "value": 11.38, "unit": "%"}, {"measurement": "Increase", "setting": "Cavia porcellus [21]", "value": -43.71, "unit": "%"}, {"measurement": "Increase", "setting": "Cavia porcellus [22]", "value": 27.05, "unit": "%"}, {"measurement": "Increase", "setting": "Cavia porcellus [23]", "value": "-4.26% and -9.3%"}, {"measurement": "Increase", "setting": "Cavia porcellus [24]", "value": 20.17, "unit": "%"}, {"measurement": "Increase", "setting": "Cavia porcellus [25]", "value": -7.3, "unit": "%"}, {"measurement": "Increase", "setting": "Cavia porcellus [26]", "value": 8.13, "unit": "%"}, {"measurement": "Increase", "setting": "Cavia porcellus [27]", "value": -24.76, "unit": "%"}]}
